A value given as a limit tells only on which side of the number the result lay.

The target of this test is Synaptic vesicle glycoprotein 2A (Rattus norvegicus, UniProt Q02563). Description: In vitro inhibitory activity against [3H](2S)-2-[4-(3-azidophenyl)-2-oxopyrrolidin-1-yl]butanamide binding to levetiracetam binding site. The method in brief: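 Rat cerebral cortex membranes (male Sprague-Dawley, 200–250 g), homogenised in Tris-HCl/sucrose at 4 °C, washed, preincubated 15 min at 37 °C. Binding: 4 °C for 120 min in 50 mmol/L Tris-HCl pH 7.4 with 2 mmol/L MgCl2, 1–2 × 10^-9 mol/L tritiated azidophenyl radioligand, rising test concentrations. Nonspecific binding with 10^-3 mol/L levetiracetam. Rapid filtration, scintillation counting. pIC50 is the mean of two independent determinations.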
Sequence of Synaptic vesicle glycoprotein 2A (Q02563 whole entry): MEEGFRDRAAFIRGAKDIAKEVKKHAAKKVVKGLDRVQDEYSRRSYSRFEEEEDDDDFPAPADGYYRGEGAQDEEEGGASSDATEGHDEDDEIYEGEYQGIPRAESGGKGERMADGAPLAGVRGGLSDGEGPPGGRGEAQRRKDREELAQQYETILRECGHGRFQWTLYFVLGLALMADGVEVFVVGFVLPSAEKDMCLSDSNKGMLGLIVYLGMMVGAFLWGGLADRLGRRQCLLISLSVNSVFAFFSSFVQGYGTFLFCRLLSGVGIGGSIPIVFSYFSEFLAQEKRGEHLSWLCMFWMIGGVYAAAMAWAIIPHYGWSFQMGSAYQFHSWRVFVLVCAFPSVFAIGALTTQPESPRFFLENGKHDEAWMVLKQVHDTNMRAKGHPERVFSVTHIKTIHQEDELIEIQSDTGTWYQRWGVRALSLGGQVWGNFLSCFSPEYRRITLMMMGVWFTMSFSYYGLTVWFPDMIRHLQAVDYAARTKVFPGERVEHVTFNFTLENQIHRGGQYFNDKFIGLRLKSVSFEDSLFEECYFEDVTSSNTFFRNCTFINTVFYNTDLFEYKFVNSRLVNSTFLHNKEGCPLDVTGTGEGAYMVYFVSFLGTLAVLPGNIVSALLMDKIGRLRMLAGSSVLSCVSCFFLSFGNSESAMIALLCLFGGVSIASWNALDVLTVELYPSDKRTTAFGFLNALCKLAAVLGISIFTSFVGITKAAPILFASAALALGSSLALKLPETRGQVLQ
The term IC50 denotes the concentration at which inhibition is half-maximal. On to `CCC[C@H](C(N)=O)N1CCCC1=O`, for which the IC50 was 999000 nM. Then `CC[C@@H](C(N)=O)N1C[C@H](CO[N+](=O)[O-])CC1=O`, with 100 nM; and `CC[C@@H](C(N)=O)N1C[C@H](CSC)CC1=O`, with 125 nM; and `CC[C@@H](C(N)=O)N1C[C@H](CCl)CC1=O`, with 199 nM. In the case of `CCCCN(C(=O)CC)[C@@H](CC)C(N)=O` it was 9990 nM; in that of `CC[C@@H](C(=N)N)N1CCCC1=O`, 12500 nM; in that of `CC[C@@H](C(N)=O)N1C[C@H](CBr)CC1=O`, 251 nM.

With `CC[C@@H](C(N)=O)N1CC(CC(C)(C)C)CC1=O` (stereo partly specified), the IC50 amounted to 794 nM.

The compound `CCC(C(N)=O)N1CC(C(C)C)CC1=O` (stereo unspecified) showed an IC50 of 3980 nM. Turning to `CC[C@@H](C(N)=O)N1C[C@H](CI)CC1=O`, the IC50 came to 158 nM.

Turning to `CCCCC1CC(=O)N(C(CC)C(N)=O)C1` (stereo unspecified), the IC50 was 398 nM.

`CCCCCCCCN(C(=O)CC)C(CC)C(N)=O` (stereo unspecified) yielded an IC50 of 3980 nM. In turn, `CCC(C(N)=O)N1C(=O)CCC1(C)C` (stereo unspecified) showed an IC50 of 63000 nM. In the case of `C[C@@H](C(N)=O)N1CCCC1=O` it was 3160 nM. In the case of `CC[C@@H](C(N)=O)N(C)C(C)=O` it was 15800 nM; in that of `CCCCCCCN(C(=O)Cc1ccc(OC)cc1)C(CC)C(N)=O` (stereo unspecified), 2510 nM.

`CCCC1(C)CC(=O)N([C@@H](CC)C(N)=O)C1` (stereo partly specified) registered an IC50 of 398 nM. In the case of `CCC(C(=O)N(C)O)N1CCCC1=O` (stereo unspecified), the IC50 came out at 19900 nM. Then `CC[C@@H](C(N)=O)N1CC(NC(=O)OC)CC1=O` (stereo partly specified), with 1580 nM; and `CC[C@@H](C(=O)NC)N1CCCC1=O`, with 12500 nM. Then `CCC(C(N)=O)N1CC(Cc2ccccc2)CC1=O` (stereo unspecified), with 2510 nM. Then `CC[C@@H](C(N)=O)N1CCC(C)C1=O` (stereo partly specified), with 19900 nM; and `CCC[C@H]1CC(=O)N([C@@H](CC)C(N)=O)C1`, with 251 nM; and `CC[C@@H](C(N)=O)N1C[C@H](C)CC1=O`, with 1250 nM.

Compound `CCCCCCCCN(C(=O)Cc1ccc(Cl)cc1)C(CC)C(N)=O` (stereo unspecified) gave an IC50 of 1990 nM. Then `CCCCCC1CC(=O)N(C(CC)C(N)=O)C1` (stereo unspecified), with 1250 nM.

`CCC1CC(=O)N([C@@H](CC)C(N)=O)C1` (stereo partly specified) returned an IC50 of 1250 nM. Regarding `CC(C)C(C(N)=O)N1CCCC1=O` (stereo unspecified), the IC50 worked out at 19900 nM. In the case of `CC[C@@H](C(N)=O)N1CC(CC2CC2)CC1=O` (stereo partly specified) it was 125 nM; in that of `CCC(C(N)=O)N1CC(COC)CC1=O` (stereo unspecified), 1580 nM; in that of `CCC[C@@H](C(N)=O)N1CCCC1=O`, 5010 nM.

Compound `CCCCCN(C(=O)CC)C(CC)C(N)=O` (stereo unspecified) gave an IC50 of 1990 nM. In the case of `CC[C@@H](C(N)=O)N1C(=O)CCC1C` (stereo partly specified) it was 2510 nM; in that of `CC[C@@H](C(=O)NO)N1CCCC1=O`, 1990 nM; in that of `CC[C@@H](C(N)=O)N1C[C@H](CF)CC1=O`, 1250 nM.

In turn, `CCC(C(=O)NN)N1CCCC1=O` (stereo unspecified) had an IC50 of 6300 nM. Then `CC[C@@H](C(N)=O)N1C[C@H](CN=[N+]=[N-])CC1=O`, with 79.4 nM; and `NC(=O)CN1CCCC1=O` [2-(2-oxopyrrolidin-1-yl)acetamide], with 39800 nM. Then `CC[C@H](C(N)=O)N1CCCC1=O` [Levitiracetam], with < 999000 nM; and `CC[C@@H](C(N)=O)N1CCCC1=O` [UCB-22059], with 794 nM. On to `CCC[C@@H]1CC(=O)N([C@@H](CC)C(N)=O)C1` [UCB-34714], for which the IC50 turned out to be 100 nM.

The values are drawn from BindingDB's records for doi:10.1021/jm030913e (Ucb Pharma, 2004).
